Consider 18 compounds from ChEMBL document CHEMBL3792366, “Role of disulfide linkage in action of bis(dialkylaminethiocarbonyl)disulfides as potent double-Edged microbicidal spermicide: Design, synthesis and biology” (Eur J Med Chem, 2016).

Values after ≈ are worked out from the molar mass of the structure shown.

A short description of test [1]: Spermicidal activity in human sperms assessed as motility measured within 30 secs by phase contrast microscopy. The test is classed as functional, Sperm. Summed up: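 Liquefied human semen (0.05 mL) was added to 0.25 mL test solution and vortexed 10 s at low speed. Motile sperm were scored visually under phase contrast in five fields within 30 s; assays in triplicate; MEC = minimum effective concentration.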

For test [2], the system named is Candida albicans. The experiment in a line: Antifungal activity against Candida albicans after 48 hrs by broth microdilution method. The test is classed as functional. Put shortly: (§1)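 NCCLS broth microdilution in RPMI 1640 buffered with MOPS; starting inoculum 1–5 × 10^3 CFU/mL; plates incubated at 35 °C; MIC read after 48 h.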
Background: Dilution methods test growth across graded concentrations, often in twofold steps.

Test [3] has as its system Cryptococcus neoformans. As to the kind of experiment: Antifungal activity against Cryptococcus neoformans after 48 hrs by broth microdilution method. The test is classed as functional. Put shortly:
as §1

Test [4] relates to Sporothrix schenckii. The experiment in a line: Antifungal activity against Sporothrix schenckii after 48 hrs by broth microdilution method. The test is classed as functional. Put shortly: as §1
The subject of test [5] is Trichophyton mentagrophytes. The experiment in a line: Antifungal activity against Trichophyton mentagrophytes after 48 hrs by broth microdilution method. The test is classed as functional. Summed up: as §1
In test [6] the test system is Candida parapsilosis. As to the kind of experiment: Antifungal activity against Candida parapsilosis ATCC 22019 after 48 hrs by broth microdilution method. The test is classed as functional. Particulars: Lodderomyces parapsilosis, ATCC 22019, 48 h. Summed up:
as §1

For test [7], the system named is Trichomonas vaginalis. The experiment in a line: Antitrichomonas activity against trophozoite stage of Trichomonas vaginalis clinical isolate assessed as cell viability under anaerobic condition after 48 hrs by trypan blue exclusion assay. The test is classed as functional. Put shortly: (§2)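 Log-phase T. vaginalis grown in TYM with 10% FCS, vitamin mix and penicillin/streptomycin at 37 °C. Compounds were made as 100 µg/mL DMSO stocks and serially diluted in TYM down to 0.1 µg/mL; DMSO/TYM served as vehicle. Parasites were incubated anaerobically at 37 °C, and viability was checked by trypan blue exclusion from 3 to 48 h. MIC = lowest concentration killing all cells by 48 h; each test was repeated three times.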

Test [8] has as its system Trichomonas vaginalis. As to the kind of experiment: Antitrichomonas activity against metronidazole-resistant trophozoite stage of Trichomonas vaginalis ATCC 50143 assessed as cell viability under anaerobic condition after 48 hrs by trypan blue exclusion assay. The test is classed as functional. Particulars: ATCC 50143, 48 h. Summed up: as §2

On to `CCCCCCSC(=S)N1CCN(CCCC#N)CC1`, for which the MEC in test [1] is recorded as more than 1%.
What is called MIC is the lowest concentration that inhibits growth of the organism. Turning to `S=C(SCc1ccccc1)N1CCN(C(=S)SSC(=S)N2CCN(C(=S)SCc3ccccc3)CC2)CC1`, in test [1], the MEC is listed as more than 1%. Moreover, the minimal inhibitory concentration (MIC) was more than 76.3 µM in test [2]; more than 76.3 µM in test [3]; more than 76.3 µM in test [4]; more than 76.3 µM in test [5]; more than 76.3 µM in test [6]; 95.4 µM (≈ 62.5 µg/mL) in test [7]. The minimal inhibitory concentration (MIC) in test [8] amounted to 95.4 µM (≈ 62.5 µg/mL).
For `S=C(SSC(=S)N(C1CCCCC1)C1CCCCC1)N(C1CCCCC1)C1CCCCC1`, the MEC in test [1] is recorded as more than 1%. Besides, the MIC in test [2] is 48.7 µM (≈ 25 µg/mL); in test [3], 24.3 µM (≈ 12.5 µg/mL); in test [4] it was 97.4 µM (≈ 50 µg/mL); in test [5], 97.4 µM (≈ 50 µg/mL); in test [6], more than 97.4 µM; in test [7], more than 194 µM. In addition, the MIC in test [8] is more than 194 µM.
Take `OC(Cn1cncn1)(Cn1cncn1)c1ccc(F)cc1F` [FLUCONAZOLE]: the minimum inhibitory concentration (MIC) is 0.39 µM (≈ 0.119 µg/mL) in test [2]; 0.19 µM (≈ 0.0582 µg/mL) in test [3]; 0.39 µM (≈ 0.119 µg/mL) in test [4]; 0.39 µM (≈ 0.119 µg/mL) in test [5]; 0.39 µM (≈ 0.119 µg/mL) in test [6].
As for `CCCCN1CCN(C(=S)SCCCSC(=S)N2CCN(CCCC)CC2)CC1`, the MEC in test [1] stood at 0.5%.
Take `CC(C)(C)OC(=O)N1CCN(C(=S)SSC(=S)N2CCN(C(=O)OC(C)(C)C)CC2)CC1`: the MEC in test [1] is listed as more than 1%. Further, the minimum inhibitory concentration (MIC) in test [2] was more than 91.7 µM; in test [3], more than 91.7 µM; in test [4] it was more than 91.7 µM; in test [5] it was more than 91.7 µM; in test [6], more than 91.7 µM; in test [7] it was more than 183 µM. Also, the minimum inhibitory concentration (MIC) in test [8] is more than 183 µM.
For `O=[N+]([O-])c1ccc(N2CCN(C(=S)SSC(=S)N3CCN(c4ccc([N+](=O)[O-])cc4C(F)(F)F)CC3)CC2)c(C(F)(F)F)c1`, the MEC in test [1] amounted to 0.1%. Besides, the MIC in test [2] is 35.6 µM (≈ 24.9 µg/mL); in test [3], more than 71.3 µM; in test [4], more than 71.3 µM; in test [5], 71.3 µM (≈ 50 µg/mL); in test [6] it was more than 71.3 µM; in test [7], more than 142 µM. Moreover, in test [8], the MIC is more than 142 µM.
Regarding `O=C(c1ccccc1)N1CCN(C(=S)SSC(=S)N2CCN(C(=O)c3ccccc3)CC2)CC1`, in test [1], the MEC is given as 0.5%. Further, the MIC is 94.1 µM (≈ 49.9 µg/mL) in test [2]; more than 94.1 µM in test [3]; more than 94.1 µM in test [4]; more than 94.1 µM in test [5]; more than 94.1 µM in test [6]; more than 188 µM in test [7]. The MIC in test [8] was more than 188 µM.
Consider `S=C(SSC(=S)N1CCCCC1)N1CCCCC1` [BIS(PIPERIDINYLTHIOCARBONYL)DISULFIDE], for which the MEC in test [1] turned out to be 1%. In addition, the MIC in test [2] is 9.7 µM (≈ 3.11 µg/mL); in test [3], 2.4 µM (≈ 0.769 µg/mL); in test [4], 38.9 µM (≈ 12.5 µg/mL); in test [5] it was 19.4 µM (≈ 6.22 µg/mL); in test [6], 38.9 µM (≈ 12.5 µg/mL); in test [7], 155 µM (≈ 49.7 µg/mL). Further, in test [8], the MIC amounted to 155 µM (≈ 49.7 µg/mL).
In the case of `CCCCCCCCCCSC(=S)N1CCN(C(=S)SSC(=S)N2CCN(C(=S)SCCCCCCCCCC)CC2)CC1`, in test [1], the MEC is 1%. In addition, the minimum inhibitory concentration (MIC) in test [2] is 66.2 µM (≈ 50 µg/mL); in test [3], 33.1 µM (≈ 25 µg/mL); in test [4], 66.2 µM (≈ 50 µg/mL); in test [5] it was more than 66.2 µM; in test [6], 66.2 µM (≈ 50 µg/mL); in test [7], more than 132 µM. The minimum inhibitory concentration (MIC) in test [8] is more than 132 µM.
For the compound `CCCCN1CCN(C(=S)SCCSC(=S)N2CCN(CCCC)CC2)CC1`, the MEC in test [1] was found to be 0.5%.
Take `S=C(SSC(=S)N1CCN(c2ccccn2)CC1)N1CCN(c2ccccn2)CC1`: the MEC in test [1] came out at 1%. Further, the minimum inhibitory concentration (MIC) is more than 104 µM in test [2]; 104 µM (≈ 49.6 µg/mL) in test [3]; 104 µM (≈ 49.6 µg/mL) in test [4]; 52.4 µM (≈ 25 µg/mL) in test [5]; more than 104 µM in test [6]; more than 209 µM in test [7]. In addition, the minimum inhibitory concentration (MIC) in test [8] is more than 209 µM.
Consider `CCCCCCCCN1CCN(C(=S)SSC(=S)N2CCN(CCCCCCCC)CC2)CC1`, for which the MEC in test [1] was 0.1%. In addition, the minimal inhibitory concentration (MIC) in test [2] was 91.4 µM (≈ 50 µg/mL); in test [3], 91.4 µM (≈ 50 µg/mL); in test [4], 91.4 µM (≈ 50 µg/mL); in test [5] it was 91.4 µM (≈ 50 µg/mL); in test [6], 91.4 µM (≈ 50 µg/mL); in test [7] it was 182 µM (≈ 99.6 µg/mL). The MIC in test [8] worked out at 182 µM (≈ 99.6 µg/mL).
In the case of `CN1CCN(C(=S)SCCSC(=S)N2CCN(C)CC2)CC1`, the MEC in test [1] came out at 0.5%.
With `CCCCCCCSC(=S)N1CCN(C(=S)SSC(=S)N2CCN(C(=S)SCCCCCCC)CC2)CC1`, in test [1], the MEC was more than 1%. Moreover, the MIC is more than 74.5 µM in test [2]; 74.5 µM (≈ 50 µg/mL) in test [3]; 74.5 µM (≈ 50 µg/mL) in test [4]; more than 74.5 µM in test [5]; 74.5 µM (≈ 50 µg/mL) in test [6]; more than 149 µM in test [7]. The minimal inhibitory concentration (MIC) in test [8] is more than 149 µM.
In the case of `C=CCN1CCN(C(=S)SCCC)CC1`, the MEC in test [1] is more than 1%.
Still for that read-out and setting: the value for `C=CCN1CCN(C(=S)SCCCCCC)CC1` was more than 1%.
As to `CCCCSC(=S)N1CCN(C(=S)SSC(=S)N2CCN(C(=S)SCCCC)CC2)CC1`, the MEC in test [1] is more than 1%. The MIC was more than 85.1 µM in test [2]; 85.1 µM (≈ 50 µg/mL) in test [3]; 85.1 µM (≈ 50 µg/mL) in test [4]; 42.5 µM (≈ 24.9 µg/mL) in test [5]; 42.5 µM (≈ 24.9 µg/mL) in test [6]; more than 170 µM in test [7]. Moreover, in test [8], the minimum inhibitory concentration (MIC) is more than 170 µM.
